Source: PubChem BioAssay
Yeast growth inh = growth inhibitors of yeast BB579 in restrictive medium, primary screen, yeast lifespan-shortening project, S. cerevisiae. OD615, 48 h. inhibition, % at 10 µM. 140,000 compounds, 0.51% hits;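 active = inhibition above a set limit, 3 SD over the mean compound inhibition, cut at about 44% in these data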
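Detection: OD615 turbidity measurement; Material: Saccharomyces cerevisiae DeaD strain BB579, replicative lifespan model yeast; Timing: 48 h exposure, 30 °C; Doses: single 10 µM dose; Medium: CSMM-D restrictive synthetic medium containing dextrose (glucose); Controls: amphotericin B at 10 µg/mL as positive control.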
Yeast lifespan up = compounds extending yeast replicative lifespan, primary screen, S. cerevisiae, OD615 | S. cerevisiae growth with nicotinamide; deaD strain in restrictive glucose medium | inhibition of the nicotinamide effect, % at 10 µM | 130,000 compounds, 0.68% hits;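 active = inhibition above a set limit, placed 3 SD over the median of all compounds, cut at about 26% in these data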;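 note: 0% = nicotinamide-treated wells and 100% = cells grown without nicotinamide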
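Material: Modified budding yeast, DeaD strain | Medium: Restrictive glucose medium | Probe or stimulus: 1.5 mM nicotinamide | Dosing: Single dose 10 µM compound, 0.25% DMSO | Times: 48 h at 30 °C | Technique: OD615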
RAM inhibit = inhibitors of the yeast RAM network, primary screen, dse1pr::URA3 reporter, 5-FOA selection; S. cerevisiae dse1pr::URA3 reporter, 5-FOA growth OD615, 2 d; analog-sensitive cbk1-as2 kinase mutant strain; inhibition, % at 50 µM; 190,000 compounds, 1.8% hits; AID 868, 2007;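 active = inhibition above a set limit, 3 SD over mean compound inhibition, cut at about 8.4% in these data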;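 note: 0% = DMSO-only wells with no growth and 100% = 10 µM 1-NA-PP1 full growth; inhibition rescues growth on 5-FOA so higher OD means more RAM inhibition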
SDO1 yeast rescue = growth rescue of sdo1-depleted yeast, primary screen, S. cerevisiae, bone marrow failure model. AID 817, 2007. S. cerevisiae sdo1-depleted JHY4D growth rescue, OD600 30 h; active compounds read high; pdr5 snq2 efflux-pump mutant strain. 140,000 compounds, 0.21% hits. z-score at 10 µM;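 active = z-score above 3 at both the 24 hr and the 30 hr optical density reads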;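 note: z-score against mean and SD of all compound wells on the same plate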
* hit, by the source's call; · = no result given. Sampled rows, rich in hits. Any-hit rate of the full collection: about 2.7%.

SMILES	Yeast growth inh	Yeast lifespan up	RAM inhibit	SDO1 yeast rescue
O=C1C(Cc2ccccc2)SC(=Nc2ccccc2)N1c1ccccc1 (stereo not given)	-40	-1	5	-1.2
CN1CCN(NC(=S)NC2CCCCC2)CC1	0	-2	1	0.94
COc1ccc(-c2cc(CS(=O)(=O)c3ccccc3)on2)cc1	·	·	1	·
Cc1cccc(NC(=O)COC(=O)c2ccc3c(=O)n4c(nc3c2)CCC4)c1	-28	-3	1	0.23
Nc1oc2ccc(F)cc2c(=O)c1C=O	-31	27*	-1	1.1
O=C1ON=C(c2ccccc2)/C1=C/c1ccc(-c2ccccc2[N+](=O)[O-])o1	22	42*	5	-1.2
CCSC1=N/C(=C\c2cccc(F)c2)C(=O)S1	-34	4	-2	-0.14
Cc1[nH]n(-c2ccccc2)c(=O)c1N=Nc1ccccc1O	·	·	9.9*	·
CC(c1ccccc1)N1CCn2c(nc3cc(NC(=O)c4cccs4)ccc32)C1 (stereo not given)	-40	55*	0	-2.3
O=C(O)C1CC=CCC1C(=O)Nc1cccc([N+](=O)[O-])c1 (stereo not given)	·	·	9.6*	·
CCOC(=O)C(=O)Nc1nnc(SCc2ccc(F)cc2)s1	-2	35*	0	0.15
CCCCCC(=O)N1CCN(CCN=CC2=C(O)CC(c3ccc(OC)c(OC)c3)CC2=O)CC1 (stereo not given)	-24	165*	2	-0.02
CCOc1ccc(C(=O)NC(=S)Nc2cccc(NC(=O)c3ccco3)c2)cc1[N+](=O)[O-]	-22	8	8.8*	-0.47
O=C(c1cc2cc([N+](=O)[O-])ccc2s1)N1CCOCC1	·	·	1	·
CC(Sc1nc(C(C)(C)C)cc(-c2ccccc2)c1C#N)C(=O)Nc1ccccc1 (stereo not given)	-46	-3	9.2*	0.49
O=C(CCCCCn1c(SCC(=O)c2ccccc2)nc2ccccc2c1=O)NCc1ccco1	-70	6	8	-0.37
CCOCC(=O)Nc1c(C(=O)Nc2ccc(OC)cc2OC)oc2ccccc12	-45	-7	11*	0
CC1CCCC(NC(=O)CCCn2c(=S)[nH]c3ccccc3c2=O)C1C (stereo not given)	·	·	9.0*	·
Cc1cccc(C)c1NC(=O)c1ccc(-c2ccc(Cl)cc2Cl)o1	-40	-8	5	-1.1
CN1C(=O)NC(c2ccc(O)cc2)C(C(=O)c2cccs2)C1(O)C(F)(F)F (stereo not given)	-15	34*	1	-0.1
CC(=O)O/N=C/c1c(N2CCOCC2)n(C)c2ccccc12	79*	-10	0	-1.2
CCCOP(=O)(OCCC)C(Nc1cccc(C(F)(F)F)c1)c1ccc(C)cc1 (stereo not given)	-45	-3	10*	-1
CCN(CC)CCNC(=O)c1cc2c(-c3ccc(Cl)cc3)nn(C)c2s1	15	-9	1	1
O=C(CCn1c(=O)c2ccccc2n(Cc2cc(=O)n3ccccc3n2)c1=O)NCc1ccco1	-54	7	11*	-0.01
COC(=O)CCCNC(=O)c1ccccn1	·	·	1	·
SMILES	Yeast growth inh	Yeast lifespan up	RAM inhibit	SDO1 yeast rescue
CS(=O)(=O)N1CCC(C(=O)Nc2cccc(C(F)(F)F)c2)CC1	-8	-5	-1	-0.49
CC1(C)CC2CC(C)(CN2C(=S)NC(=O)c2ccccc2Cl)C1 (stereo not given)	-37	29*	1	-1.3
O=C(Nc1ccccc1)C1=C[C@H](c2ccc3c(c2)OCO3)C[C@H](OCc2ccc(CO)cc2)O1	·	·	9.4*	·
COC(=O)c1nn(-c2cccc(C)c2)c2nnc(Cc3ccccc3)c(=O)n12	-16	26*	1	0.48
Cc1cc(=O)[nH]c(N/N=C/c2cn(CCC#N)nc2-c2ccccc2)n1	·	·	1	·
Clc1ccc(Nc2ncn[nH]2)c(Cl)c1	·	·	0	·
NC(=O)CSc1cn(Cc2ccc(F)cc2)c2ccccc12	·	·	4	·
Cc1ccc(OCc2csc(N)n2)cc1	·	·	0	·
O=C(OCC#CCSc1nnc(-c2ccc(Br)cc2)o1)c1ccco1	-38	5	10*	-0.69
O=C(CCSCc1ccc(Cl)cc1)NCc1ccco1	·	·	1	·
CCC(C)c1ccccc1NC(=O)Cc1coc2cc3c(cc12)CCC3 (stereo not given)	-47	16	9.5*	-0.67
